A selection: hits, their analogues and other compounds. The true share with any hit is near 1.6%.
NR2E3 ag-1 = NR2E3 agonists in two-hybrid cells, primary screen, cell-based, luminescence, CHO-S, Gal4-NCOR/VP16-NR2E3; luciferase; inhibition of corepressor binding, % at 3.98 µM; 0.35% of 360,000 active; AID 602229, 2012;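 active = inhibition above the mean of all tested compounds plus 3 SD, cut at about 70% in these data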;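 also: 0% = DMSO with NR2E3 transfected cells and 100% = cells lacking NR2E3 construct; higher means lower luciferase signal from less NR2E3 corepressor binding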
Target sequence (Q9Y5X4 whole entry, looked up, the tested form may be a part): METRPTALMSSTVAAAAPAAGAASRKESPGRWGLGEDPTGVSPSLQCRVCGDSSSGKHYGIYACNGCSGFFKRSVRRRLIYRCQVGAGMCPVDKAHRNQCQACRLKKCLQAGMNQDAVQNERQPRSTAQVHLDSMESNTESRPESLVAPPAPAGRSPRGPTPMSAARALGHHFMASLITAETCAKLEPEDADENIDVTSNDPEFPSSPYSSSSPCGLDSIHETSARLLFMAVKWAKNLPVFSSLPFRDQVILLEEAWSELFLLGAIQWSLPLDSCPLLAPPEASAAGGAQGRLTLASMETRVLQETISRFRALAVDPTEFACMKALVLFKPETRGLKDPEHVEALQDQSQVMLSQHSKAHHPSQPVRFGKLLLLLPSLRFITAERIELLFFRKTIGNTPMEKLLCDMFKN
PG9 Ab binder = binders of HIV-1 gp120 antibody PG9, primary screen, biochemical, TR-FRET. inhibition, % at 6.7 µM. 0.43% of 360,000 active. HIV-1 gp120 / PG9 antibody interaction. TR-FRET gp120-PG9 antibody binding; in the data active = inhibition above about 8.5%
VLA-4 inh = inhibition in human VLA-4 binding assay, primary screen, VLA-4 allosteric modulator project, MLPCN library, flow cytometry, VLA-4 expressing cells | AID 2557, 2010 | inhibition, % (about 7 µM as worked out from the volumes in the protocol) | ligand binding flow cytometry | 0.2% of 330,000 active | Integrin alpha-4 (Homo sapiens), P13612; in the data active = inhibition above about 50%
NR2E3 ag-2 = inhibitors of NR2E3-RetCOR corepressor binding, primary screen, NR2E3 agonist project, biochemical, TR-FRET, GST-NR2E3, biotin-RetCOR; Photoreceptor-specific nuclear receptor (Homo sapiens), Q9Y5X4; 0.12% of 320,000 active; 1536-well; inhibition of corepressor binding, % at 4.78 µM;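 active = percent inhibition above the cutoff of mean plus 3 SD of all tested compounds, set per screening campaign, cut at about 20% in these data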;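 also: 0% = DMSO wells and 100% = biotin wells as full block of FRET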
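system = GST-tagged NR2E3 plus biotinylated RetCOR corepressor | input = 1.35 nM GST-NR2E3 | also added = 7 nM biotin-RetCOR | schedule = 5 h incubation at 4 °C | measured by = TR-FRET with europium anti-GST and streptavidin-D2, 340 nm excitation | read-out = percent loss of FRET ratio relative to control wells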
Rev-erbA mod = modulators of Rev-erb alpha DNA binding, primary screen, biochemical, FITC-DNA, fluorescence polarization, uHTS; Nuclear receptor subfamily 1 group D member 1 (Homo sapiens), P20393; Rev-erbα–FITC-DNA binding, 90 min; activity, % at 10 µM; 0.79% of 370,000 active;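 active = activity above about 14%, limit read from the data; passing the limit was not always enough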;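 also: 0% = DMSO wells with 35 nM protein and 100% = DMSO wells with 750 nM protein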
NR1D1 mod conf = modulators of Rev-erb alpha DNA binding, confirmation, biochemical, FITC-DNA, fluorescence polarization, single point | shares compounds with Rev-erbA mod | 90 min | activation, % at 25 µM | 61% of 3,000 active | AID 1259319, 2017;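 active = activation at or above a set limit, or at least 3 SD above the negative control mean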;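 also: 0% = 35 nM protein with DMSO and 100% = 750 nM protein high control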
RORg counter = modulation of RORgamma DNA binding, dose response, counter-screen for Rev-erb alpha modulator project, biochemical, fluorescence polarization, FITC-DNA. shares compounds with Rev-erbA mod. purified RORgamma protein-FITC-DNA binding. IC50, µM. 8% of 910 active. AID 1259320, 2017;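 active = Compounds whose fitted half-maximal concentration for disrupting protein-DNA binding is below 10 micromolar; the record names Rev-erb in its text, so the target is in doubt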
Active calls of the source: *; i = inactive; x = no result shown.

SMILES | NR2E3 ag-1 | PG9 Ab binder | VLA-4 inh | NR2E3 ag-2 | Rev-erbA mod | NR1D1 mod conf | others
Cc1c(NC(=O)c2ccccc2)c(=O)n(-c2ccccc2)n1C | -37 | 2 | 8 | 2 | 7 | x
O=C(NC(=S)NCc1ccccc1)c1ccccc1F | 6 | -1 | -5 | -5 | -5 | x
O=C(CSc1ncnc2c1oc1ccccc12)Nc1nccs1 | -4 | -4 | 0 | 0 | 32* | 25*
O=C(Cn1nnc(-c2ccc(N3CCOCC3)cc2)n1)c1cccc(F)c1 | x | x | x | x | 4 | x
COc1ccc(-c2cc(C(=O)OCC(=O)c3c(N)n(C)c(=O)n(C)c3=O)c3ccccc3n2)cc1 | -25 | 0 | -3 | 0 | 30* | 19*
Cc1ccc(-n2c(SCC(=O)O)nc3sc4c(c3c2=O)CC(C)(C)SC4)cc1 | 10 | 1 | x | x | -3 | x
CS(=O)(=O)Nc1ccc(-c2ccc(/C=C3\SC(N)=NC3=O)o2)cc1 | -9 | -12 | 0 | -5 | 44* | 33* | RORg counter=>40
C[C@@H]1CN([C@@H](C)CO)C(=O)CCCn2cc(nn2)CO[C@H]1CN(C)C(=O)C1CCCCC1 | x | -1 | x | x | -6 | x
CC(=O)c1cc(-c2ccccc2)n(CC(=O)NCc2ccc(Cl)cc2)c1C | x | x | x | x | 24* | 16*
COC(=O)c1c(NC(=O)c2ccccc2)sc(C(=O)c2ccccc2)c1C | 6 | 1 | 14 | 2 | 27* | 0
NC(=S)N=Nc1c(O)[nH]c2ccccc12 | 10 | -3 | 16 | -8 | 3 | x
O=C(c1ccccc1I)N1CCC(Oc2cccnc2)CC1 | x | x | x | x | 0 | x
COc1cccc(NC(=O)Cn2nnc(C(=O)NCCc3ccccc3)c2N)c1 | 16 | -3 | 7 | -1 | 20* | 5
CCOC(=O)CC[C@H]1CC[C@]2(CCCN(S(=O)(=O)c3ccccc3)C2)O1 | x | x | x | x | 6 | x
CO[C@@]12[C@@H]3N[C@H]3CN1C1=C(C(=O)C(N)=C(C)C1=O)[C@@H]2COC(N)=O | x | x | x | x | -7 | x
COc1ccc2sc(-c3ccc(S(C)(=O)=O)cc3)c(-c3ccc4c(c3)OCCO4)c2c1 | 12 | -1 | 6 | x | 13 | x
CC(=O)Nc1ccc(NC(=O)c2cc([N+](=O)[O-])cc([N+](=O)[O-])c2)cc1 | 10 | -3 | 13 | 4 | 2 | x
COc1ccc(OC)c(NC(=O)CSc2nc(N3CCOCC3)nc(N3CCOCC3)n2)c1 | 7 | 1 | -4 | 1 | 1 | x
CC(=O)c1cc(-c2cc(C(=O)O)cc([N+](=O)[O-])c2)c(=O)n2c1CCC2 | x | x | x | x | -14 | x
N#CCC[C@@H]1CC[C@]2(CCCN(C(=O)c3cccnc3)C2)O1 | x | x | x | x | 10 | x
CCC(C)OC(=O)c1cc(C)nc2c(Br)cc(Br)cc12 (stereo not drawn) | 1 | 4 | -4 | 2 | 46* | 46* | RORg counter=>40
COc1nc(-c2ccccc2)ccc1-c1noc(-c2ccccc2F)n1 | -62 | 1 | 12 | 2 | 29* | 17
CCOc1ccc(-c2nnn(CC(=O)c3cc(OC)ccc3OC)n2)cc1 | -14 | -2 | -2 | 2 | 19* | 5
CC1(C)CC(=O)N(CC(=O)N2CCN(Cc3ccccc3)CC2)c2ccccc2S1(=O)=O | x | x | x | x | -1 | x
CC1CCC2(CC1)CCN(CCCOC(=O)NCc1ccc(Cl)cc1)C2=O (stereo not drawn) | x | x | x | x | 5 | x
SMILES | NR2E3 ag-1 | PG9 Ab binder | VLA-4 inh | NR2E3 ag-2 | Rev-erbA mod | NR1D1 mod conf | others
N#CCSc1nc(-c2ccccc2)c2cc(Cl)ccc2n1 | 10 | 0 | 1 | 1 | 21* | 10
CCCC1CCC2(CC1)CCC2OC(=S)Nc1ccc(I)cc1 (stereo not drawn) | x | x | x | x | -7 | x
CN(Cc1ccccc1)Cc1nc2c(c(=O)n(C)c(=O)n2C)n1Cc1ccccc1Cl | -10 | 1 | 4 | 0 | 31* | 50*
CC(=O)c1cc(NC(=O)c2cccc(C(F)(F)F)c2)c(=O)oc1/C=C/N(C)C | -2 | -1 | 5 | -1 | 20* | 14
Cc1cccc(C)c1OCCCCc1c(C)n[nH]c1C | 1 | 2 | 6 | 6 | 2 | x
CCOc1cccc2sc(Nc3nc4ccc(NC(C)=O)cc4s3)nc12 | -23 | 8 | 12 | 3 | 49* | 16
COc1cccc(-c2nc(CS(=O)(=O)CC(=O)NCCCc3ccccc3)c(C)o2)c1 | 14 | 4 | -3 | -1 | 60* | 37* | RORg counter=>40
COc1ccc2[nH]c(C(=O)Nc3ccc(C)c(F)c3)cc2c1 | -95 | 0 | -5 | 4 | 49* | 44* | RORg counter=1.5*
CN(CCc1ccccc1)C(=O)c1ccc2c(c1)ncn2C1CCCCC1 | x | x | x | x | -4 | x
CC(=O)OCC(=O)[C@@]1(O)CCC2C3CCC4=CC(=O)C=CC4(C)C3[C@@H](O)C[C@@]21C (stereo partly drawn) | x | x | x | x | -9 | x
N#C/C(=N\Nc1ccc([N+](=O)[O-])cc1)C(N)=S | 2 | -6 | -5 | -1 | 35* | 29*
CCC(C)Sc1ccc([C@@H]2[C@H]3C(=O)N(CC)C(=O)[C@H]3[C@]3(C(=O)OC)CCCCN23)cc1 (stereo partly drawn) | -23 | 0 | 9 | 1 | 16* | 8
Cc1ccc(-c2c(C#N)c(N)nc3c2CCCCC3)cc1 | -15 | 0 | 0 | 0 | 31* | 20*
Cc1cccc(-c2nnn3c2nc(NCCc2ccc(S(N)(=O)=O)cc2)c2ccccc23)c1 | -14 | 1 | 14 | 5 | 78* | 56* | RORg counter=i
CCOC(=O)c1c(C)nc2c(c1-c1ccc(OC)c(OC)c1)C(=O)c1ccccc1-2 | 5 | 2 | -36 | -3 | 53* | 47*
Cc1ccc(-c2c(NC(=O)c3ccc(F)cc3)nc3ncccn23)cc1 | x | x | x | x | -3 | x
CC(=O)Nc1ccc(-c2nnc(SCC(=O)Nc3ccc4c(c3)oc3ccccc34)n2C)cc1 | -15 | 1 | -2 | 2 | -1 | x
CCOC(=O)/C(C#N)=C/Nc1ccsc1C(=O)OC | 12 | 1 | 2 | -4 | 22* | 11
Cc1cc(NC(=O)CSc2nc3ccccc3c(=O)n2-c2ccccc2)no1 | -1 | 1 | 3 | -1 | 27* | 6
